In ChEMBL document CHEMBL1154400, “Pharmacokinetics of single- and multiple-dose oral clarithromycin in soft tissues determined by microdialysis” (Antimicrob Agents Chemother, 2007):

Columns and labels:
[1] = Terminal half life in human plasma unbound fraction at 500 mg, po, bid for 3 to 5 days; type: ADME, organism-based; details: read-out: beta t1/2 (converted)
Outline: (§1)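 Free plasma concentrations obtained by applying each volunteer's measured protein binding to total plasma concentrations, measured by HPLC after the 250 mg single dose or the 500 mg b.i.d. steady-state dose, with sampling over 8 h.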

[2] = Terminal half life in human subcutaneous interstitial-space fluid of adipose tissue at 500 mg, po, bid for 3 to 5 days; type: ADME, organism-based; details: read-out: beta t1/2 (converted)
Outline: (§2)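 Oral clarithromycin 500 mg b.i.d. for 3-5 days, starting 12 h after a single 250 mg dose; last dose given supervised on the morning of day 2 after a baseline blood draw and a 2-h trough dialysate. Sampling as on day 1: microdialysis of muscle and adipose tissue plus venous plasma over 8 h, HPLC. Dialysate concentrations corrected for individual recovery.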

[3] = Terminal half life in human interstitial-space fluid of skeletal muscle at 500 mg, po, bid for 3 to 5 days; type: ADME, organism-based, Muscle tissue; details: read-out: beta t1/2 (converted); outline: as §2
[4] = test system: Homo sapiens; experiment: Volume of distribution at steady state in human plasma at 500 mg, po, bid for 3 to 5 days; type: ADME, organism-based; details: in vivo
Outline: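 Healthy male volunteers (n=7, 25–37 y) took clarithromycin 500 mg orally b.i.d. for 3–5 days, with the last dose supervised. Venous blood (lithium heparin) was sampled every 20 min over 0–4 h and every 30 min over 4–8 h, and plasma was assayed by HPLC. Vss = CL × MRT, with CL = dose × F/AUC0-∞ and F taken as 55%. AUCs were calculated by the linear trapezoidal rule.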

[5] = Total clearance in human plasma at 500 mg, po, bid for 3 to 5 days; type: ADME, organism-based
[6] = Drug uptake in human adipose tissue assessed as in vivo drug recovery by microdialysis; type: ADME, organism-based
Outline: (§3)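 Retrodialysis after the 8-h sampling: clarithromycin 5 mg/liter added to the Ringer's perfusate (1.5 µl/min). Recovery (%) = 100 - 100 x Cdialysate/Cperfusate, taken as the mean of two measurements per subject, in muscle and adipose tissue probes.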

[7] = Drug uptake in human Skeletal muscles assessed as in vivo drug recovery by microdialysis; type: ADME, organism-based, Muscle tissue; outline: as §3
[8] = Tmax in human interstitial-space fluid of skeletal muscle at 500 mg, po, bid for 3 to 5 days; type: ADME, organism-based, Muscle tissue; outline: as §2
[9] = Terminal half life in human plasma at 500 mg, po, bid for 3 to 5 days; type: ADME, organism-based; details: read-out: beta t1/2 (converted); outline: as §2
[10] = Tmax in human plasma at 500 mg, po, bid for 3 to 5 days; type: ADME, organism-based; outline: as §2
[11] = Tmax in human plasma unbound fraction at 500 mg, po, bid for 3 to 5 days; type: ADME, organism-based; outline: as §1
[12] = Tmax in human interstitial-space fluid of subcutaneous adipose tissue at 500 mg, po, bid for 3 to 5 days; type: ADME, organism-based; outline: as §2
[13] = Protein binding in human plasma at 250 mg, po; type: ADME, organism-based; details: read-out: PPB (converted)
Outline: (§4)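 Plasma ultrafiltration done for each volunteer on samples taken 80 and 180 min post-dose, after both the single dose and at steady state. 300 µl aliquots spun through 5,000-MW-cutoff regenerated-cellulose filters at 5,000 x g, 30 min, ambient temperature. Ultrafiltrate concentrations corrected for 5% mean membrane binding. Binding (%) = 100 - 100 x Cultrafiltrate corr/Cplasma total.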

[14] = Protein binding in human plasma at 500 mg, po bid for 3 to 5 days; type: ADME, organism-based; details: read-out: PPB (converted); outline: as §4
[15] = AUC (0 to 8 hrs) in fasting human plasma at 250 mg, po; type: ADME, organism-based; design: dose 250 mg, time < 8 hr, route oral
Outline: (§5)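 Healthy male volunteers aged 25-37 y, fasting; single oral 250 mg tablet after 60-min probe equilibration. Microdialysis probes in skeletal muscle and subcutaneous adipose tissue, perfused with Ringer's at 1.5 µl/min; dialysate and antecubital venous blood sampled every 20 min to 4 h, then every 30 min to 8 h. HPLC assay. Interstitial concentration = 100 x Cdialysate/recovery.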

[16] = test system: Homo sapiens; experiment: Free AUC (0 to 8 hrs) in fasting human plasma at 250 mg, po; type: ADME, organism-based; details: in vivo; outline: as §1
[17] = AUC (0 to 8 hrs) in fasting human interstitial-space fluid of subcutaneous adipose tissue at 250 mg, po; type: ADME, organism-based; outline: as §5
[18] = AUC (0 to 8 hrs) in fasting human interstitial-space fluid of skeletal muscle at 250 mg, po; type: ADME, organism-based, Muscle tissue; design: time < 8 hr, dose 250 mg, route oral; outline: as §5
[19] = AUC (0 to 24 hrs) in fasting human plasma at 250 mg, po; type: ADME, organism-based; design: dose 250 mg, time < 24 hr, route oral; outline: as §5
[20] = test system: Homo sapiens; experiment: Free AUC (0 to 24 hrs) in fasting human plasma at 250 mg, po; type: ADME, organism-based; details: in vivo
[21] = AUC (0 to 24 hrs) in fasting human interstitial-space fluid of subcutaneous adipose tissue at 250 mg, po; type: ADME, organism-based; outline: as §5
[22] = AUC (0 to 24 hrs) in fasting human interstitial-space fluid of skeletal muscle at 250 mg, po; type: ADME, organism-based, Muscle tissue; design: time < 24 hr, dose 250 mg, route oral; outline: as §5
[23] = Ratio of AUC (0 to 24 hrs) in fasting human interstitial-space fluid of subcutaneous adipose tissue to free AUC (0 to 24 hrs) in fasting human plasma at 250 mg, po; type: ADME, organism-based; details: read-out: Ratio AUC
Outline: (§6)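 AUC0-8, AUC0-12 and AUC0-24 by the linear trapezoidal rule. Values at 12 h and 24 h extrapolated as C8 x e^(-kel x t) from the 8-h concentration. At steady state, AUC0-24 = AUC0-12 x 2. Tissue-to-free-plasma ratios use free plasma AUC, from each subject's own protein binding.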

[24] = Ratio of AUC (0 to 24 hrs) in fasting human interstitial-space fluid of skeletal muscle to free AUC (0 to 24 hrs) in fasting human plasma at 250 mg, po; type: ADME, organism-based; details: read-out: Ratio AUC; outline: as §6
[25] = Cmax in fasting human plasma at 250 mg, po; type: ADME, organism-based; design: dose 250 mg, route oral; outline: as §5
[26] = test system: Homo sapiens; experiment: Free Cmax in fasting human plasma at 250 mg, po; type: ADME, organism-based; details: in vivo; outline: as §1

- half-life [1]: 3.7 h
- half-life [2]: 3.4 h
- half-life [3]: 3.8 h
- Vdss [4]: 126.5 L
- CL/F [5]: 312 mL/min
- Activity [6]: 57.7%
- Activity [7]: 54.3%
- Tmax [8]: 3.8 h
- half-life [9]: 3.7 h
- Tmax [10]: 3.2 h
- Tmax [11]: 3.2 h
- Tmax [12]: 4 h
- fraction unbound [13]: 0.287
- fraction unbound [14]: 0.231
- AUC(0-t) at 8 h [15]: 3630 ng·h/mL
- fAUC [16]: 990 ng·h/mL
- AUC(0-t) [17]: 240 ng·h/mL
- AUC(0-t) at 8 h [18]: 290 ng·h/mL
- AUC(0-t) at 24 h [19]: 4450 ng·h/mL
- fAUC [20]: 1210 ng·h/mL
- AUC(0-t) [21]: 350 ng·h/mL
- AUC(0-t) at 24 h [22]: 480 ng·h/mL
- Kp uu [23]: 0.29
- Kp uu [24]: 0.42
- Cmax [25]: 1090 ng/mL
- fCmax [26]: 0.31 mg/L
Compound: CC[C@H]1OC(=O)[C@H](C)[C@@H](O[C@H]2C[C@@](C)(OC)[C@@H](O)[C@H](C)O2)[C@H](C)[C@@H](O[C@@H]2O[C@H](C)C[C@H](N(C)C)[C@H]2O)[C@](C)(OC)C[C@@H](C)C(=O)[C@H](C)[C@@H](O)[C@]1(C)O [CLARITHROMYCIN]
